Screens deposited in PubChem by Johns Hopkins Ion Channel Center.
Rows were chosen to be rich in hits. Some 3.7% of all compounds tested hit in one or more screens of this group.
hERG protect – hERG rescue from dofetilide block, primary screen, cell-based, CHO-hERG, FluxOR thallium flux, dofetilide IC70; Voltage-gated inwardly rectifying potassium channel KCNH2 (Homo sapiens), Q12809; dofetilide IC70 present; activation (rescue from dofetilide block), less the hit threshold, % at 10 µM; 310,000 tested, 0.51% active; AID 1511, 2009;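 active = activation above the mean of controls blocked by dofetilide plus 5 SD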;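 also: thallium influx through hERG after potassium depolarization seen as dye fluorescence rise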
KCNQ1 block – inhibitors of human KCNQ1 channel, primary screen, cell-based, thallium flux, high-throughput. Potassium voltage-gated channel subfamily KQT member 1 (Homo sapiens), P51787. CHO-K1 KCNQ1, FluxOR thallium flux fluorescence; hits give high values. B-score at 10 µM. 310,000 tested, 1.3% active;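 active = compounds whose thallium flux B-score, printed positive for inhibition, exceeds three library SD while starting fluorescence stays within three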;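 also: channel opened by potassium depolarization with thallium stimulus after 20 min compound exposure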
Target sequence (P51787 whole entry, looked up): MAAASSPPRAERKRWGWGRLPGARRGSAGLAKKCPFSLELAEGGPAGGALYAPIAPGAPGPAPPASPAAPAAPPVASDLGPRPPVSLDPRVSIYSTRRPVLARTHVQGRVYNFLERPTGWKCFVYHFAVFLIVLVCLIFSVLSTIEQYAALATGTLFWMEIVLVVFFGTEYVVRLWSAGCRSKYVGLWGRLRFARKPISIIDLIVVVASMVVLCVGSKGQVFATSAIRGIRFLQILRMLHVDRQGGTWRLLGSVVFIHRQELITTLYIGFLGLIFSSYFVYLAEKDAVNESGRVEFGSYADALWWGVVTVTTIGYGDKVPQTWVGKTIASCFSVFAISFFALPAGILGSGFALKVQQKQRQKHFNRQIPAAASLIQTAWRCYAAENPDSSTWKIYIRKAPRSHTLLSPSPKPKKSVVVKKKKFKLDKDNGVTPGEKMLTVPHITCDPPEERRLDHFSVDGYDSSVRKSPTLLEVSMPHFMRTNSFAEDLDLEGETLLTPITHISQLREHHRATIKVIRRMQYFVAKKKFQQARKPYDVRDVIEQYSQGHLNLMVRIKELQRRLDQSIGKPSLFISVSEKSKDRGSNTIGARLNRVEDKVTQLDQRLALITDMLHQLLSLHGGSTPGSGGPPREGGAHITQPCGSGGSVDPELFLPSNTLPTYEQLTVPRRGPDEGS
Kir21 block – inhibitors of mouse Kir2.1 inward-rectifier potassium channel; Inward rectifier potassium channel 2 (Mus musculus), P35561; HEK293-Kir2.1, FluxOR thallium flux fluorescence; hits give low values; B-score at 10 µM; 310,000 tested, 0.85% active;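 active = fluorescence ratio B-score at or below minus 3 SD of library scores, with starting-brightness B-score within 2 SD, cut at about -4.2 in these data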;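 also: channel flux triggered by added potassium and thallium sulfate stimulus; B-score of peak minus minimum fluorescence over baseline after thallium stimulus; more negative B-score means stronger Kir2.1 block with less thallium influx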
KCNQ1 pot – potentiators or activators of KCNQ1 channel, primary screen, cell-based, thallium flux, high-throughput. CHO-K1 KCNQ1, thallium flux FluxOR fluorescence; hits give high values. B-score at 10 µM. 310,000 tested, 0.35% active. AID 2648, 2010;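 active = fluorescence ratio B-score, a plate-corrected score, at least three library SD, with initial intensity B-score within 5 SD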
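Material: CHO-K1 cells stably expressing KCNQ1. Medium: assay buffer for compound exposure, DMSO matched across wells. Reagent: K+/Tl+ depolarizing stimulus. Compound dosing: single-concentration screen. Times: 37 °C overnight plating, 90-min dark dye load, 20-min compound pretreatment. Technique: FluxOR Tl+ flux fluorescence.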
KCNK3 inh – human KCNK3 channel inhibitors, primary screen, CHO cells, FluxOR thallium flux, B-score; B-score at 10 µM; FluxOR fluorescence; hits give low values; 340,000 tested, 0.84% active; AID 602410, 2012;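 active = B-score under library mean minus 4 SD, starting fluorescence ratio at most library mean plus 5 SD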;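 also: more negative B-score means stronger inhibition of thallium flux through KCNK3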
KCNK9 block – KCNK9 potassium channel inhibitors, primary screen, HEK293 cells, thallium flux; FluxOR thallium flux fluorescence; hits give low values; B-score at 10 µM; 310,000 tested, 1.2% active; AID 488922, 2010;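 active = ratio B-score over 3 SD below the library mean, with starting fluorescence within 5 SD of its mean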;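 also: negative B-score means less thallium flux so channel inhibition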
Of the large screens only hits and unclear results are named; the others gave an inactive call.

CC(=O)c1cccc(N=c2scc(-c3ccc(S(=O)(=O)N4CCOCC4)cc3)n2CCO)c1	KCNQ1 block 7
CC(C)(C)c1cc(-c2n[nH]c(=S)n2-c2ccc(Cl)cc2)n[nH]1	none
c1ccc(-n2cnnc2SCc2cn3ccsc3n2)cc1	none
c1ccc(-c2ccccc2OCCCN2CCCCCC2)cc1	none
CCOc1ccc(CN(C)C(C)C(=O)NCc2ccccc2)cc1 (configuration not stated)	none
CC1CN=C(c2ccccc2)O1 (configuration not stated)	none (no result: hERG protect, KCNQ1 block, Kir21 block, KCNQ1 pot, KCNK9 block)
COc1cccc(C(c2nnnn2Cc2ccco2)N2CCN(c3cccc(C)c3C)CC2)c1OC (configuration not stated)	KCNQ1 block 6, KCNK9 block -6.75
CCCCc1nc2sc3c(SCCN(C)C)ncnc3c2c2c1CCC2	KCNQ1 pot 21
CC1(C)Cc2cccc(OCC(=O)OCC(=O)NCc3ccccc3)c2O1	Kir21 block -4.34
CC(/C=C1\SC(=S)N(CC(=O)O)C1=O)=C\c1ccccc1	none
COc1ccc(S(=O)(=O)N2CCc3ccccc3C2)cc1OC	Kir21 block -4.2
O=C(NC1CCCCC1)C(c1cccs1)N(Cc1cccs1)C(=O)c1cccs1 (configuration not stated)	KCNQ1 block 8
Clc1ccc(-c2ccc(CNCC3CCCO3)o2)cc1 (configuration not stated)	none
CC1CCN(C(=O)Cn2c(=O)n(Cc3ccco3)c(=O)c3sccc32)CC1	none
O=C(c1ccc2c(c1)OCO2)C1CCCN(Cc2ccc(OC(F)F)cc2)C1 (configuration not stated)	Kir21 block -10
CC(C)(C)C1(O)CC(C(F)(F)F)=NN1C(=O)Cc1ccc([N+](=O)[O-])cc1 (configuration not stated)	KCNQ1 pot 12
COC(=O)c1ccc(CNC(=O)C(C)N=C2NS(=O)(=O)c3ccccc32)cc1 (configuration not stated)	none (no result: hERG protect, KCNQ1 block, Kir21 block, KCNQ1 pot, KCNK9 block)
COc1cc([N+](=O)[O-])ccc1NC(=O)Nc1ccc2c(c1)OCCO2	hERG protect 4.6
CNC(=O)c1nnsc1S(=O)c1ccc(Cl)cc1 (configuration not stated)	Kir21 block -7.62, KCNQ1 pot 13
O=C(N/N=C/c1c(F)cccc1Cl)c1cc(C2CC2)[nH]n1	none
Cc1ccc(-c2cn(-c3ccccc3)c3[n+]2CCCS3)cc1	none
C/C(C/C(C)=C1/SC(=S)NC1=O)=C1\SC(=S)NC1=O	none (no result: hERG protect, KCNQ1 block, Kir21 block, KCNQ1 pot, KCNK9 block)
O=S(=O)(c1ccc(Br)cc1)N1CCCc2ccccc21	Kir21 block -4.9
Cc1cccc(CN2CCc3c([nH]c4ccccc34)C2)c1	Kir21 block -5.9
CCN(CC)CCN(C(=O)CCS(=O)(=O)c1ccccc1)c1nc2cc3c(cc2s1)OCO3	none
CC(C)Cn1c(C(C)C)nc([N+](=O)[O-])c1Sc1ccc(Cl)cn1	none
O=S(=O)(Nc1ccccc1N1CCCCC1)c1ccc(Cl)s1	KCNK9 block -7.4
COc1cc(/C=N/NC(=O)CN2CCCCC2)ccc1OCc1ccc(Br)cc1	Kir21 block -6.6
COc1ccc2cc(C(=O)C3CCCN(C(=O)c4cnccn4)C3)ccc2c1 (configuration not stated)	none
O=C(c1cc(-c2ccccc2Cl)nc2ccccc12)N1CCN(c2ccccn2)CC1	none (no result: hERG protect, KCNQ1 block, Kir21 block, KCNQ1 pot, KCNK9 block)
CC(C)(C)c1ccc(NC(=O)NC2CCCc3ccccc32)cc1 (configuration not stated)	KCNQ1 block 6
COc1cc(C2c3cc4c(cc3C(OC3OC5COC(c6cccs6)OC5C(O)C3O)C3COC(=O)C23)OCO4)cc(OC)c1O (configuration not stated)	KCNQ1 block 8
O=C(Nn1c(C2CCCCC2)nc2ccccc2c1=O)c1ccc(Cl)c([N+](=O)[O-])c1	KCNQ1 block 9
S=c1nc(C2CCCCC2)[nH]c2ccccc12	hERG protect 10, KCNQ1 pot 22
O=C(CCS(=O)(=O)c1ccc(Cl)cc1)N1CCCc2ccccc21	Kir21 block -4.8
